Experimental data as given in ChEMBL document CHEMBL5678806, “NMS-P937, an orally available, specific small-molecule polo-like kinase 1 inhibitor with antitumor activity in solid and hematologic malignancies” (Mol Cancer Ther, 2012).
The source made the active and inactive calls. The rule behind the calls is not given here.

Key:
[1] = target: cAMP-dependent protein kinase catalytic subunit PRKX (Homo sapiens) (UniProt P51817); experiment: Inhibition of N-terminal 6His-tagged recombinant full-length human PrKX expressed in baculovirus infected Sf21 cells assessed as residual activity at 0.1 uM relative to control
Sequence of cAMP-dependent protein kinase catalytic subunit PRKX (Homo sapiens) (P51817 whole entry): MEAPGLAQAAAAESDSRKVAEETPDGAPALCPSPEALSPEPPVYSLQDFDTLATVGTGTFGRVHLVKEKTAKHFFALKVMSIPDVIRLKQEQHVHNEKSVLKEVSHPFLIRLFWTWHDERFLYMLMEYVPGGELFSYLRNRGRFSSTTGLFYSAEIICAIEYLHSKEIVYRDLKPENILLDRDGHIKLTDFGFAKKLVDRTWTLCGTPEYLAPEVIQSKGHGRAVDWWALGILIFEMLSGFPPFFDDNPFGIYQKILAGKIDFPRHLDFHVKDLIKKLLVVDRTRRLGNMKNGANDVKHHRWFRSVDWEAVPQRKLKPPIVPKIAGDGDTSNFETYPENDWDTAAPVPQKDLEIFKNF

[2] = system: U-266; experiment: Antiproliferative activity against human U-266 cells assessed as inhibition of cell growth incubated for 72 hrs by cell-titer glo assay; assay type: functional, cell-based; details: U-266, 72 h
[3] = system: MeWo; experiment: Antiproliferative activity against human MeWo cells assessed as inhibition of cell growth incubated for 72 hrs by cell-titer glo assay; assay type: functional, cell-based
Outline: (§1)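 Cells from ATCC or ECACC, kept in supplier-recommended medium with 1% penicillin-streptomycin at 37°C, 5% CO₂. Seeded at 10,000–30,000/cm² (adherent) or 100,000/mL (nonadherent) in medium with 10% fetal calf serum. Dosed after 24 h in duplicate with serial dilutions. Viable cells read by CellTiter-Glo 72 h later. IC50 from sigmoidal fit. At least two independent experiments.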

[4] = system: NCI-H522; experiment: Antiproliferative activity against human NCI-H522 cells assessed as inhibition of cell growth incubated for 72 hrs by cell-titer glo assay; assay type: functional, cell-based; details: NCI-H522, 72 h; outline: as §1
[5] = system: SK-MES-1; experiment: Antiproliferative activity against human SK-MES-1 cells assessed as inhibition of cell growth incubated for 72 hrs by cell-titer glo assay; assay type: functional, cell-based; details: SK-MES-1, 72 h
[6] = system: HCT-116; experiment: Antitumor activity against human HCT-116 cells xenografted in nu/nu mouse assessed as tumor growth inhibition at 45 mg/kg, iv administered for 3 days relative to control; assay type: functional; details: HCT-116, 72 h, time 3 day, read-out: TGI
[7] = target: SRSF protein kinase 3 (Homo sapiens) (UniProt Q9UPE1); experiment: Inhibition of N-terminal 6His-tagged recombinant human full-length MSSK1 expressed in baculovirus infected Sf21 cells assessed as residual activity at 1 uM relative to control
Sequence of SRSF protein kinase 3 (Homo sapiens) (Q9UPE1 whole entry): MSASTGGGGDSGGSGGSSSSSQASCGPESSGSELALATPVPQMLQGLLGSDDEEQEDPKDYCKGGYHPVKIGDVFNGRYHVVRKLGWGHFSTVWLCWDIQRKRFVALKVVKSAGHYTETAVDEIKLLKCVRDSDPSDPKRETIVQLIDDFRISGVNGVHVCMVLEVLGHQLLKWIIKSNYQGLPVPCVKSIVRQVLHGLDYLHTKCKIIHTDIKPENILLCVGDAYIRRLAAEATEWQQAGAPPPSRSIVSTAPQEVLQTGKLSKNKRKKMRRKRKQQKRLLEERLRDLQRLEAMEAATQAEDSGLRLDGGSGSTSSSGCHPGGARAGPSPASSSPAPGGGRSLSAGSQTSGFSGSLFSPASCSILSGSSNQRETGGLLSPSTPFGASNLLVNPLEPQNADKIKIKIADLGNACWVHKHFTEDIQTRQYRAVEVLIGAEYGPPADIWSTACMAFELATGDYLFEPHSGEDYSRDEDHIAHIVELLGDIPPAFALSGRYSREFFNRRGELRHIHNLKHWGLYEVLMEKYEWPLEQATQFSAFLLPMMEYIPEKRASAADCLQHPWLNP

[8] = Oral bioavailability in male cynomolgus monkey at 5 mg/kg by LC-MS analysis; assay type: ADME, organism-based, Macaca fascicularis; details: in vivo
[9] = target: Serine/threonine-protein kinase Chk1 (Homo sapiens, UniProt O14757); experiment: Inhibition of CHK1 (unknown origin) in presence of [gamma-33P]ATP
Sequence of Serine/threonine-protein kinase Chk1 (O14757 whole entry): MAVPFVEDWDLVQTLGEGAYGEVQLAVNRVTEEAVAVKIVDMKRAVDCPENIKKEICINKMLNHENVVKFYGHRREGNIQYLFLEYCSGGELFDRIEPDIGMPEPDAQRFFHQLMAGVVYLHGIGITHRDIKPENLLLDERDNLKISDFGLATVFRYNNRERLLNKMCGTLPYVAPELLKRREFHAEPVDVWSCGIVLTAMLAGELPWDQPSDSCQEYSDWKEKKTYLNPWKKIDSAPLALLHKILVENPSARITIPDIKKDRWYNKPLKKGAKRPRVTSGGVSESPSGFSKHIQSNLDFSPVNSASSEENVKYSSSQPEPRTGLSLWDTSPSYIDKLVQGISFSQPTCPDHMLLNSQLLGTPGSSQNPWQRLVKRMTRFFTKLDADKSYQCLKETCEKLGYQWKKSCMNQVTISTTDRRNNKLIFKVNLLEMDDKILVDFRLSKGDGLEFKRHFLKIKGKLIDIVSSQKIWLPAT

[10] = system: U2OS; experiment: Induction of apoptosis in human U2OS cells assessed as colocalization of cells by measuring Histone H3 phosphorylation on Ser10 incubated for 24 hrs by DRAQ 5 staining based high content imaging assay relative to control; assay type: functional
[11] = system: SW-403; experiment: Antiproliferative activity against human SW403 cells assessed as inhibition of cell growth incubated for 72 hrs by cell-titer glo assay; assay type: functional, cell-based; details: SW-403, 72 h
[12] = target: Cyclin-dependent kinase 1/cyclin B1 (Homo sapiens, UniProt P06493); experiment: Inhibition of CDK1/CycB (unknown origin) in presence of [gamma-33P]ATP; assay type: protein-complex assay
Sequence of Cyclin-dependent kinase 1/cyclin B1 (P06493 whole entry): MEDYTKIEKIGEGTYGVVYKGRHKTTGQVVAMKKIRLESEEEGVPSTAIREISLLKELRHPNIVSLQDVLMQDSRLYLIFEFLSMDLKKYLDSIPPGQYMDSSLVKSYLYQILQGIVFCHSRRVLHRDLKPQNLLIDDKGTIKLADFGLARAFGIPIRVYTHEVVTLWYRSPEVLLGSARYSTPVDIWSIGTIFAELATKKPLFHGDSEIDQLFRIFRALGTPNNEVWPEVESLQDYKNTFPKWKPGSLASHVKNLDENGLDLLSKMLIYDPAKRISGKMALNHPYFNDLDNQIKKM
Sequence of Cyclin-dependent kinase 1/cyclin B1 (P14635 whole entry, further chain): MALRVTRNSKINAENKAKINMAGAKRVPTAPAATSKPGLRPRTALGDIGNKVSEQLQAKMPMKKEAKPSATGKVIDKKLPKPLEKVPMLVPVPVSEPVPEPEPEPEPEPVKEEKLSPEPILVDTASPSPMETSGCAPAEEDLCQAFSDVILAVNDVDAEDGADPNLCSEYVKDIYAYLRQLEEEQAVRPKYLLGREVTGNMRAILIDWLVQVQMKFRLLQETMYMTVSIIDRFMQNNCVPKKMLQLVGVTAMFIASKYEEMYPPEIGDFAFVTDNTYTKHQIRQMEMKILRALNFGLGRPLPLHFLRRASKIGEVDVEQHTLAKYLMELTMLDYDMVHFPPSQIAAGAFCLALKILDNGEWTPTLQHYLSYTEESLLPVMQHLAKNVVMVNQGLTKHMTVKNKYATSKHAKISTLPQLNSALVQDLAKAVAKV

[13] = target: cAMP-dependent protein kinase (PKA) (Homo sapiens) (UniProt P22694+P17612+P22612); experiment: Inhibition of recombinant human full-length PKA expressed in E.coli BL21 (DE3) pLysS cells assessed as residual activity at 1 uM relative to control
[14] = system: SK-MEL-2; experiment: Antiproliferative activity against human SK-MEL-2 cells assessed as inhibition of cell growth incubated for 72 hrs by cell-titer glo assay; assay type: functional, cell-based; details: SK-MEL-2, 72 h
[15] = target: Tyrosine-protein kinase Fes/Fps (Homo sapiens) (UniProt P07332); experiment: Inhibition of N-terminal His6-tagged recombinant full length human Fes expressed in baculovirus infected Sf21 cells assessed as residual activity at 1 uM relative to control
Sequence of Tyrosine-protein kinase Fes/Fps (Homo sapiens) (P07332 whole entry): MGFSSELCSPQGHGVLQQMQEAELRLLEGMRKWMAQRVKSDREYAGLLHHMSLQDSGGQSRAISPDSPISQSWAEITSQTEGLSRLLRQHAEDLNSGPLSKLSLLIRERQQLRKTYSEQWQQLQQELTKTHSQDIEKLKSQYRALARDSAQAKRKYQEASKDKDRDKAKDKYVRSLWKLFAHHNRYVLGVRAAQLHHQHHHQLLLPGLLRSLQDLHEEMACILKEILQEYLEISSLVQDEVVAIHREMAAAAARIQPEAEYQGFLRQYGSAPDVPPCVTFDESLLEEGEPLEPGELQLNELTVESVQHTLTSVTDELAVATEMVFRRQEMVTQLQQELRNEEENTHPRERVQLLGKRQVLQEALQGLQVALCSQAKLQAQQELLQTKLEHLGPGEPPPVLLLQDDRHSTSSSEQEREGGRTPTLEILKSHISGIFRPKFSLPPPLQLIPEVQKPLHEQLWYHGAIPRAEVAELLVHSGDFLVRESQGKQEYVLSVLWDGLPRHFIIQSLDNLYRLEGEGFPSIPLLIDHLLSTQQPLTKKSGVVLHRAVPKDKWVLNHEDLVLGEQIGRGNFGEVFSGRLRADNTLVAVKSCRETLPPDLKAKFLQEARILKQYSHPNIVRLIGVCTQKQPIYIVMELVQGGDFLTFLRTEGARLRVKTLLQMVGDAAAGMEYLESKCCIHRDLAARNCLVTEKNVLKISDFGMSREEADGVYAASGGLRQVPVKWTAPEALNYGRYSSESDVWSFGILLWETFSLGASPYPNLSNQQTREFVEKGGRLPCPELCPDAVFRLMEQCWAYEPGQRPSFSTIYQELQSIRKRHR

[16] = system: C-33-A; experiment: Antiproliferative activity against human C-33-A cells assessed as inhibition of cell growth incubated for 72 hrs by cell-titer glo assay; assay type: functional, cell-based
Outline: (§2)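 Cells seeded 10,000–30,000/cm² (adherent) or 100,000/mL (suspension) in medium with 10% fetal calf serum; after 24 h treated in duplicate with serial dilutions for 72 h. Viable cells read by CellTiter-Glo luminescence; IC50 from sigmoidal fit; at least two independent experiments.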

[17] = target: Dual specificity tyrosine-phosphorylation-regulated kinase 2 (Homo sapiens) (UniProt Q92630); experiment: Inhibition of 6His-tagged recombinant full-length human DYRK2 expressed in baculovirus infected Sf21 cells assessed as residual activity at 1 uM relative to control
Sequence of Dual specificity tyrosine-phosphorylation-regulated kinase 2 (Homo sapiens) (Q92630 whole entry): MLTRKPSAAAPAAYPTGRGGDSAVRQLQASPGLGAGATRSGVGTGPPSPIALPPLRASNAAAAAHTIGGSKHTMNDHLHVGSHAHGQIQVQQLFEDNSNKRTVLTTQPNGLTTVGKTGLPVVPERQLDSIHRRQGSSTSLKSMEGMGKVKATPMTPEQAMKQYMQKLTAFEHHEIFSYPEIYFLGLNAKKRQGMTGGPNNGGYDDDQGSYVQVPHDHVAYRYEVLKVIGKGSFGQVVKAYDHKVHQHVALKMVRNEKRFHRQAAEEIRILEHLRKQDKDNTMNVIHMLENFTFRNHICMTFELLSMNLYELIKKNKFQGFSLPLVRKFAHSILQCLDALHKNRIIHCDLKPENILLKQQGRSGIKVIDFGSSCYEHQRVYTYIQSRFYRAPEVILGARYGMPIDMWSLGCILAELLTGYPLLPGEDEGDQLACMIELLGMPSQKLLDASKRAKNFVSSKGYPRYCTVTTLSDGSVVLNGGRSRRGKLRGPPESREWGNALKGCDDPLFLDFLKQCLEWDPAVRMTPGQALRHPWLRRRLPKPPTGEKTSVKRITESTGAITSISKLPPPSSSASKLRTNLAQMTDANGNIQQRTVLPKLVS

[18] = Clearance in male cynomolgus monkey at 5 mg/kg, iv by LC-MS analysis; assay type: ADME, organism-based, Macaca fascicularis; details: in vivo
[19] = system: A2780; experiment: Induction of mitosis in human A2780 cells xenografted in nu/nu mouse assessed as decreased NPM phosphorylation on Thr199 at 60 mg/kg, po administered for 12 to 24 hrs by immunohistochemistry analysis; assay type: functional, organism-based; details: time lower […], time upper 24.0 hrs
[20] = Half-life in Sprague-Dawley rat at 10 mg/kg, po by LC-MS analysis; assay type: ADME, organism-based; details: in vivo
[21] = target: Phosphorylase b kinase gamma catalytic chain, liver/testis isoform (Homo sapiens) (UniProt P15735); experiment: Inhibition of GST-tagged recombinant human PhKgamma2 (1 to 301 residues) expressed in E. coli assessed as residual activity at 1 uM relative to control
Sequence of Phosphorylase b kinase gamma catalytic chain, liver/testis isoform (Homo sapiens) (P15735 whole entry, the tested form may be a part, canonical isoform): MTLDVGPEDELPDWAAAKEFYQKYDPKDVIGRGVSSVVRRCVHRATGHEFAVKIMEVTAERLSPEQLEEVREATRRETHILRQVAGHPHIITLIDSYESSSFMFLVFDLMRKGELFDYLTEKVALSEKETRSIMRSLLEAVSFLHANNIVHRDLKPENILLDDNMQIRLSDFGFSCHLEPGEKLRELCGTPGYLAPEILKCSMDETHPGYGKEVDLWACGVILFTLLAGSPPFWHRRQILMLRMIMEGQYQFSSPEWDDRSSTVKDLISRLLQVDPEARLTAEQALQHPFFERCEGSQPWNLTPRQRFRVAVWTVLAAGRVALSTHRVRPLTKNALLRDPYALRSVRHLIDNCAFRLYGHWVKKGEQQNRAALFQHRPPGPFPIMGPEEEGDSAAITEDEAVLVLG

[22] = system: NCI-H322M; experiment: Antiproliferative activity against human NCI-H322M cells assessed as inhibition of cell growth incubated for 72 hrs by cell-titer glo assay; assay type: functional, cell-based; outline: as §1
[23] = Antiproliferative activity against human GM03798 cells assessed as inhibition of cell growth incubated for 72 hrs by cell-titer glo assay; assay type: functional, cell-based; details: GM03798, 72 h; outline: as §2
[24] = system: NALM-6; experiment: Antiproliferative activity against human NALM-6 cells assessed as inhibition of cell growth incubated for 72 hrs by cell-titer glo assay; assay type: functional, cell-based; details: NALM-6, 72 h; outline: as §1
[25] = system: A2780; experiment: Induction of mitosis in human A2780 cells at 0.0001 to 100 uM incubated for upto 24 hrs followed by compound washout by cell titer glow assay; assay type: functional, cell-based; details: dose 0.0001-100 µM
[26] = target: Mitogen-activated protein kinase 14 (Homo sapiens, UniProt Q16539); experiment: Inhibition of P38alpha (unknown origin) in presence of [gamma-33P]ATP
Sequence of Mitogen-activated protein kinase 14 (Q16539 whole entry): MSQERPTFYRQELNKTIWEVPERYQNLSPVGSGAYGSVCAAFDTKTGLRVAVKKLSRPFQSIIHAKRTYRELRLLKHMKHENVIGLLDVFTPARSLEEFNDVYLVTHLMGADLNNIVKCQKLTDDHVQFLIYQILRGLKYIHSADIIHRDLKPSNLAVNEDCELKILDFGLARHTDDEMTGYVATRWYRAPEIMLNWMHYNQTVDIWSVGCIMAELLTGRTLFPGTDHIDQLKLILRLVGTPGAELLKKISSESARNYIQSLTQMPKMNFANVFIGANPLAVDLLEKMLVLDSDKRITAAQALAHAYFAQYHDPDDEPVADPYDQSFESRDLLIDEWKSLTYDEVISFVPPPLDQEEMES

[27] = system: SF-295; experiment: Antiproliferative activity against human SF-295 cells assessed as inhibition of cell growth incubated for 72 hrs by cell-titer glo assay; assay type: functional, cell-based; details: SF-295, 72 h; outline: as §1
[28] = system: SKM-1; experiment: Antiproliferative activity against human SKM-1 cells assessed as inhibition of cell growth incubated for 72 hrs by cell-titer glo assay; assay type: functional, cell-based; details: SKM-1, 72 h
[29] = system: LNCaP; experiment: Antiproliferative activity against human LNCaP cells assessed as inhibition of cell growth incubated for 72 hrs by cell-titer glo assay; assay type: functional, cell-based
Outline: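 Cells seeded at 10,000–30,000/cm² (adherent) or 100,000/mL (nonadherent) in medium with 10% fetal calf serum; after 24 h, treated in duplicate with serial dilutions for 72 h. Viable cell number read by CellTiter-Glo luminescence; IC50 from sigmoidal fit; at least two independent experiments.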

[30] = system: MV4-11; experiment: Antiproliferative activity against human MV4-11 cells assessed as inhibition of cell growth incubated for 72 hrs by cell-titer glo assay; assay type: functional, cell-based; details: MV4-11, 72 h; outline: as §1

## CN1CCN(c2ccc(OC(F)(F)F)c(Nc3ncc4c(n3)-c3c(c(C(N)=O)nn3CCO)CC4)c2)CC1 [ONVANSERTIB]
[1]
  Activity: 90%
[2]
  IC50: 40 nM
[3]
  IC50: 237 nM
[4]
  IC50: 34 nM
[5]
  IC50: 367 nM
[6]
  inhibition in vivo at 45 mg/kg: 83%
[7]
  Activity: 89%
[8]
  F: 35%
[9]
  IC50: > 10000 nM
[10]
  Activity: 13%
[11]
  IC50: 46 nM
[12]
  IC50: > 10000 nM
[13]
  Activity: 85%
[14]
  IC50: 256 nM
[15]
  Activity: 30%
[16]
  IC50: 61 nM
[17]
  Activity: 83%
[18]
  clearance: 11.2 mL/min/kg
[19]
  Activity: Active
[20]
  half-life: 3.1 h
[21]
  Activity: 88%
[22]
  IC50: 183 nM
[23]
  IC50: 55 nM
[24]
  IC50: 61 nM
[25]
  Activity: Active
[26]
  IC50: > 10000 nM
[27]
  IC50: 386 nM
[28]
  IC50: 60 nM
[29]
  IC50: 82 nM
[30]
  IC50: 58 nM
